Reference: ChEMBL document CHEMBL3877290, “Targeting the entry region of Hsp90's ATP binding pocket with a novel 6,7-dihydrothieno[3,2-c]pyridin-5(4H)-yl amide” (Eur J Med Chem, 2016)
Active and inactive are the calls of the source. The calls are words filed in the database; no cut-off is given here.

Key:
[1] = biological target: Heat shock protein HSP 90-alpha (Homo sapiens, UniProt P07900); experiment: Inhibition of fluorescein isothiocyanate labeled geldanamycin binding to N-terminal domain of full length human recombinant Hsp90alpha expressed in Escherichia coli BL21 (DE3) after 14 hrs by fluorescence polarization assay
Cytochrome P450 1A2 = biological target: T1, Cytochrome P450 1A2 (Homo sapiens, UniProt P05177); experiment: Inhibition of CYP1A2 in human liver microsomes assessed as phenacetin O-deethylation by LC/MS/MS analysis; assay type: ADME
T1 sequence (P05177 whole entry): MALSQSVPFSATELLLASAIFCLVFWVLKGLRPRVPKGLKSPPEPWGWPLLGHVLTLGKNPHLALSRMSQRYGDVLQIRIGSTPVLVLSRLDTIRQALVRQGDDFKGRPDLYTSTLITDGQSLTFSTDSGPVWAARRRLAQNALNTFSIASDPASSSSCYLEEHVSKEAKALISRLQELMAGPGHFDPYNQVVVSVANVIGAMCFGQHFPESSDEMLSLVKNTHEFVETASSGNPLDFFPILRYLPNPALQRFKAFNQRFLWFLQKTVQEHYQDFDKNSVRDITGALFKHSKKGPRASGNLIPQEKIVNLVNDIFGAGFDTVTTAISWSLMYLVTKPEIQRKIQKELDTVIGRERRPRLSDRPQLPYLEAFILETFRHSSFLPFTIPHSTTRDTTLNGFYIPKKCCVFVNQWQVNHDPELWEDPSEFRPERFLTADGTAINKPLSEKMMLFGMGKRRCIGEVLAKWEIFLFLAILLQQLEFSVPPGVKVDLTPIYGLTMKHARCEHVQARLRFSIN
Method in brief: (§1)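 Pooled human liver microsomes incubated without and with compound at 0–50 µM final (acetonitrile below 0.5%); probe activities in cocktail incubation: phenacetin O-deethylation (CYP1A2), tolbutamide 4-hydroxylation (2C9), omeprazole hydroxylation (2C19), dextromethorphan O-demethylation (2D6), midazolam 1'-hydroxylation (3A). Metabolites quantified by tandem mass spectrometry; duplicates; IC50 derived.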

NCI-H1975 [2] = experiment: cells; conditions: Homo sapiens, NCI-H1975, 24 h, read-out: Activity
[3] = biological target: T2, Heat shock protein HSP90 (Homo sapiens) (UniProt P07900+P08238); conditions: NCI-H1975, 0.05 to 2 uM
[4] = biological target: T2, Heat shock protein HSP90 (Homo sapiens); conditions: NCI-H1975, 0.05 to 2 uM; remark: listed apart in the source
Mus musculus [5] = experiment: Toxicity in NOD-scid IL2Rgamma-null mouse xenografted with human NCI-H1975 cells assessed as body weight loss at 10 mg/kg, ip administered daily followed by weekend rest for 2 weeks measured twice per week during compound dosing; assay type: organism-based; conditions: in vivo, 336 h
Method in brief: (§2)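 NSG mice (8 per group, randomised) received 2.0 × 10^6 H1975 cells s.c. in the left flank on day zero. Dosing began once tumours reached 500 mm3: i.p. at 10 mg/kg or DMSO vehicle, daily with weekend rest, for 2 weeks. Body weight tracked and deaths recorded during treatment. Housing in individually ventilated cages at 25±2 °C with a 12 h light-dark cycle.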

[6] = Antiproliferative activity against gefitinib-resistant human NCI-H1975 cells after 1 to 3 days by MTS assay; assay type: functional
Method in brief: (§3)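 Cells seeded at 3 × 10^3 (Skbr3) or 2 × 10^3 (H1975) per well and left to attach overnight, then exposed to varying compound concentrations or 1% DMSO vehicle at 37 °C for 1, 2 and 3 days. Viability read by MTS colorimetric assay at 490 nm and expressed as percent of DMSO-only absorbance. Skbr3 in RPMI 1640 with 25 mM HEPES; H1975 in RPMI 1640 with L-glutamine; both with 10% FBS and penicillin/streptomycin.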

Mus musculus [7] = experiment: Decrease of Akt level in human NCI-H1975 cells xenografted in NOD-scid IL2Rgamma-null mouse at 10 mg/kg, ip administered daily followed by weekend rest for 2 weeks by immunohistochemical analysis; assay type: functional, organism-based
Cytochrome P450 2C9 = Cytochrome P450 2C9 (Homo sapiens, UniProt P11712); experiment: Inhibition of CYP2C9 in human liver microsomes assessed as tolbutamide 4-methylhydroxylation by LC/MS/MS analysis; assay type: ADME; method in brief: as §1
Cytochrome P450 2D6 = Cytochrome P450 2D6 (Homo sapiens, UniProt P10635); experiment: Inhibition of CYP2D6 in human liver microsomes assessed as dextromethorphan O-demethylation by LC/MS/MS analysis; assay type: ADME; method in brief: as §1
CYP3A = CYP3A (Homo sapiens, UniProt P08684+P20815+P24462+Q9HB55); experiment: Inhibition of CYP3A in human liver microsomes assessed as midazolam 1'-hydroxylation by LC/MS/MS analysis; assay type: ADME; conditions: probe midazolam (1'-hydroxylation); method in brief: as §1
NCI-H1975 [8] = experiment: Induction of apoptosis in gefitinib-resistant human NCI-H1975 cells assessed as late apoptotic cells at 0.5 uM after 24 hrs by Annexin V-FITC/propidium iodide staining based flow cytometry (reference value: 2.79%); assay type: functional
[9] = biological target: T2, Heat shock protein HSP90 (Homo sapiens); conditions: NCI-H1975, 0.05 to 2 uM; remark: listed apart in the source
[10] = biological target: T2, Heat shock protein HSP90 (Homo sapiens); conditions: NCI-H1975, 0.05 to 2 uM; remark: listed apart in the source
[11] = Antiproliferative activity against Her2-overexpressing human SKBR3 cells after 1 to 3 days by MTS assay; assay type: functional; conditions: SK-BR-3; method in brief: as §3
Mus musculus [12] = experiment: Toxicity in NOD-scid IL2Rgamma-null mouse xenografted with human NCI-H1975 cells assessed as mortality at 10 mg/kg, ip administered daily followed by weekend rest for 2 weeks measured twice per week during compound dosing; assay type: organism-based; conditions: in vivo, 336 h; method in brief: as §2
NCI-H1975 [13] = experiment: Induction of apoptosis in gefitinib-resistant human NCI-H1975 cells assessed as cleavage of caspase 3 at 0.5 uM after 24 hrs by Western blot analysis; assay type: functional, cell-based
Method in brief: (§4)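 H1975 cells seeded 1 × 10^6 per 100 mm dish, attached overnight, exposed 24 h to 0.05, 0.1, 0.5, 1 and 2 µM compound, with 1% DMSO and 1 µM geldanamycin as controls. Lysed in Tris-HCl pH 7.6/NaCl/NP-40/deoxycholate/SDS buffer; 30 µg per lane SDS-PAGE, PVDF, 5% milk block, specific antibodies (PARP, caspase 3, cleaved caspase 3/8, β-actin), HRP secondary, ECL detection.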

Cytochrome P450 2C19 = Cytochrome P450 2C19 (Homo sapiens, UniProt P33261); experiment: Inhibition of CYP2C19 in human liver microsomes assessed as omepraozle hydroxylation by LC/MS/MS analysis; assay type: ADME; method in brief: as §1
NCI-H1975 [14] = experiment: Induction of apoptosis in gefitinib-resistant human NCI-H1975 cells assessed as necrotic cells at 0.5 uM after 24 hrs by Annexin V-FITC/propidium iodide staining based flow cytometry (reference value: 2.68%); assay type: functional
NCI-H1975 [15] = experiment: Induction of apoptosis in gefitinib-resistant human NCI-H1975 cells assessed as cleavage of PARP at 0.5 uM after 24 hrs by Western blot analysis; assay type: functional, cell-based; method in brief: as §4
NCI-H1975 [16] = experiment: Induction of apoptosis in gefitinib-resistant human NCI-H1975 cells assessed as viable cells at 0.5 uM after 24 hrs by Annexin V-FITC/propidium iodide staining based flow cytometry (reference value: 92.68%); assay type: functional; conditions: NCI-H1975, 24 h, read-out: Activity
NCI-H1975 [17] = experiment: Induction of apoptosis in gefitinib-resistant human NCI-H1975 cells assessed as cleavage of caspase 8 at 0.5 uM after 24 hrs by Western blot analysis; assay type: functional, cell-based; method in brief: as §4
[18] = biological target: T2, Heat shock protein HSP90 (Homo sapiens); conditions: NCI-H1975, 0.05 to 2 uM; remark: listed apart in the source
NCI-H1975 [19] = experiment: Induction of apoptosis in gefitinib-resistant human NCI-H1975 cells assessed as early apoptotic cells at 0.5 uM after 24 hrs by Annexin V-FITC/propidium iodide staining based flow cytometry (reference value: 1.85%); assay type: functional
[20] = Effect on beta-actin level in gefitinib-resistant human NCI-H1975 cells at 0.05 to 2 uM after 24 hrs by Western blot analysis; assay type: ADME, cell-based; conditions: nci-h1975, 24 h; method in brief: as §4
[21] = biological target: T2, Heat shock protein HSP90 (Homo sapiens); conditions: NCI-H1975, 0.05 to 2 uM; remark: listed apart in the source
NCI-H1975 [22] = experiment: Antitumor activity against human NCI-H1975 cells xenografted in NOD-scid IL2Rgamma-null mouse assessed as tumor growth inhibition at 10 mg/kg, ip administered daily followed by weekend rest for 2 weeks measured twice per week during compound dosing; assay type: functional, organism-based

Cytochrome P450 2C19, sequence (P33261 whole entry): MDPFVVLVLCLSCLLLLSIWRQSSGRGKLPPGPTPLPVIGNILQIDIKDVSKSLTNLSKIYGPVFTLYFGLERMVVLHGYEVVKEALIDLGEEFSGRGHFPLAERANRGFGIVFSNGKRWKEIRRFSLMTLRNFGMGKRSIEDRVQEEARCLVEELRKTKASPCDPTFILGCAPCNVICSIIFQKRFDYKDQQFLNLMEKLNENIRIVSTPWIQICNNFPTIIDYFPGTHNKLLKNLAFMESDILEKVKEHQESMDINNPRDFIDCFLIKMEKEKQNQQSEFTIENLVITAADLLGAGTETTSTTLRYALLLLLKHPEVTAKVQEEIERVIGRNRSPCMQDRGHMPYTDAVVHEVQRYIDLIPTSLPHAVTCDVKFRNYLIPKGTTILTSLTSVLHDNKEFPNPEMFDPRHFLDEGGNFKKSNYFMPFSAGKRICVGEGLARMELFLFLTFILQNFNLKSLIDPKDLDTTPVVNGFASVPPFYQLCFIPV
Cytochrome P450 2D6, sequence (P10635 whole entry): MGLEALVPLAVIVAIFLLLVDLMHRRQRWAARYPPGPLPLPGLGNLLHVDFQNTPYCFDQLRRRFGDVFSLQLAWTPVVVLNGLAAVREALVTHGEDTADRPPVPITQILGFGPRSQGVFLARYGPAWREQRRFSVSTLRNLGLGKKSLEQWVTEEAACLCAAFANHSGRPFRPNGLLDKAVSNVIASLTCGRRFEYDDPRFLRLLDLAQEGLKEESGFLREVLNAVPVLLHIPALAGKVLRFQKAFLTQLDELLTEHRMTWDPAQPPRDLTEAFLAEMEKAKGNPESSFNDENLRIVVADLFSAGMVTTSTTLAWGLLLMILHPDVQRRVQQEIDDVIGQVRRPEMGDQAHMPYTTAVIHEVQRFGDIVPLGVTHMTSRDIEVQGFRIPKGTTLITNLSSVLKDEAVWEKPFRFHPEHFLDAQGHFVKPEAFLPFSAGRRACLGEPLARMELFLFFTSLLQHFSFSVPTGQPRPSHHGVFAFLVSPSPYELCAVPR
Cytochrome P450 2C9, sequence (P11712 whole entry): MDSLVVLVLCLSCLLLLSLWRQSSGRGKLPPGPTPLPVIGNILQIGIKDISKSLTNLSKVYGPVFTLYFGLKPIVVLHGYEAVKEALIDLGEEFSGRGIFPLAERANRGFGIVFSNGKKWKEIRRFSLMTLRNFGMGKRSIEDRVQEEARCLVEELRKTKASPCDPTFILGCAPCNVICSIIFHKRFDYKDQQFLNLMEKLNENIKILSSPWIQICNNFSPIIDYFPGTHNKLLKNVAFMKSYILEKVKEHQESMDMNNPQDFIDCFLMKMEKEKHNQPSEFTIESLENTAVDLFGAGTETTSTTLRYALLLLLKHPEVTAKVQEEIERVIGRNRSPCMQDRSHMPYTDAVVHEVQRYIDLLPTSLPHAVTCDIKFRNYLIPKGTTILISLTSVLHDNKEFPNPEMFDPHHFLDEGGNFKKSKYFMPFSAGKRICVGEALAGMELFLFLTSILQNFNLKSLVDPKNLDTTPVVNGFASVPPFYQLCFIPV

## CC(C)c1cc(C(=O)N2CCc3sccc3C2)c(O)cc1O
[1]
  IC50: 0.0503 µM
Cytochrome P450 1A2
  IC50: > 50 µM
NCI-H1975 [2]
  viability at 1 µM: 76%
[3]
  inhibition: Active
[4]
  inhibition: Active
Mus musculus [5]
  Activity: Non-Toxic
[6]
  GI50: 0.31 µM
Mus musculus [7]
  Activity: Active
Cytochrome P450 2C9
  IC50: > 50 µM
Cytochrome P450 2D6
  IC50: > 50 µM
CYP3A
  IC50: > 50 µM
NCI-H1975 [8]
  Activity: 3.77%
[9]
  inhibition: Active
[10]
  inhibition: Active
[11]
  GI50: 0.11 µM
Mus musculus [12]
  Activity: Non-Toxic
NCI-H1975 [13]
  Activity: Active
Cytochrome P450 2C19
  IC50: > 50 µM
NCI-H1975 [14]
  Activity: 3.67%
NCI-H1975 [15]
  Activity: Active
NCI-H1975 [16]
  viability at 0.5 µM: 83.9%
NCI-H1975 [17]
  Activity: Active
[18]
  inhibition: Active
NCI-H1975 [19]
  Activity: 8.67%
[20]
  Activity: Non-Toxic
[21]
  inhibition: Active
NCI-H1975 [22]
  TGI: Active

## O=C(c1cc(Cl)c(O)cc1O)N1CCc2ccccc2C1
[1]
  IC50: 0.183 µM
[6]
  GI50: 19.9 µM
[11]
  GI50: 7.1 µM

## O=C(Nc1ccccc1)c1cc(Cl)c(O)cc1O
[1]
  IC50: > 1 µM
[6]
  GI50: > 50 µM

## COC1=C2C[C@@H](C)C[C@H](OC)[C@H](O)[C@@H](C)/C=C(\C)[C@H](OC(N)=O)[C@@H](OC)/C=C\C=C(/C)C(=O)NC(=CC1=O)C2=O [GELDANAMYCIN]
NCI-H1975 [2]
  viability at 1 µM: 65.7%
[6]
  GI50: 0.56 µM
[11]
  GI50: 0.43 µM

## O=C(c1cc(Cl)c(O)cc1O)N1CCc2ccsc2C1
[1]
  IC50: 0.136 µM
[6]
  GI50: 8.7 µM
[11]
  GI50: 5.4 µM

## O=C(c1cc(Cl)c(O)cc1O)N1CCN(c2ccccc2)CC1
[1]
  IC50: 0.481 µM
[6]
  GI50: 19.1 µM
[11]
  GI50: 9.3 µM

## Oc1cc(O)c(-c2nc3ccccc3o2)cc1Cl
[1]
  IC50: > 1 µM
[6]
  GI50: > 50 µM
[11]
  GI50: > 50 µM

## O=C(Nc1ccc(O)cc1)c1cc(Cl)c(O)cc1O
[1]
  IC50: > 1 µM
[6]
  GI50: > 50 µM
